Measured values from different studies.
Each line is one published result; the experiments were not run side by side. pIC50: −log10 of the molar value.
RXFP3: Relaxin-3 receptor 1 (RXFP3, Homo sapiens, UniProt Q9NSD7)
ELANE: Neutrophil elastase (ELANE, Homo sapiens, UniProt P08246)
Delta-aminolevulinic acid dehydratase C162A/K59N: Delta-aminolevulinic acid dehydratase (Homo sapiens, UniProt P13716, C162A/K59N)
SMUG1: SMUG1 (Homo sapiens, UniProt Q53HV7)
AVPR2: Vasopressin V2 receptor (AVPR2, Homo sapiens, UniProt P30518)
BRAF: Serine/threonine-protein kinase B-raf (BRAF, Homo sapiens, UniProt P15056)
BACE1: Beta-secretase 1 (BACE1, Homo sapiens, UniProt P56817)
ROS1: Proto-oncogene tyrosine-protein kinase ROS (ROS1, Homo sapiens, UniProt P08922)

Cc1cccc(-c2noc(-c3ccc(NC(=O)C4CC(=O)N(Cc5cccnc5)C4)cc3)n2)c1 (stereo not shown) — pIC50 (RXFP3; cAMP, antagonist, TR-FRET): 5.39
CCOC(=O)c1nn(C(=O)c2cccc(C)c2)c2ccccc2c1=O — pIC50 (ELANE; enzyme activity, inhibitor, fluorescence): 6.68
O=C(Nc1ccc(-c2nc(-c3ccc(Cl)cc3)no2)cc1)C1CC(=O)N(Cc2cccnc2)C1 (stereo not shown) — pIC50 (RXFP3; cAMP, antagonist, TR-FRET): 5.83
CCOC(=O)c1nn(C(=O)C2CC2)c2ccccc2c1=O — pIC50 (ELANE; enzyme activity, inhibitor, fluorescence): 6.24
Cc1ncsc1-c1ccc(CNC(=O)[C@@H]2C[C@H](O)CN2C(=O)[C@@H](NC(=O)C2(F)CC2)C(C)(C)C)c(OCCc2ccc(CN3CCN(c4cc(-c5ccccc5O)nnc4N)CC3)cc2)c1 — pIC50 (SWI/SNF-related matrix-associated actin-dependent regulator of chromatin subfamily A member 2, bromodomain (SMARCA2, Homo sapiens, UniProt P51531); ligand displacement, TR-FRET): 5.89
Cc1c(Cl)cccc1Nc1ccccc1C(=O)O — pIC50 (Delta-aminolevulinic acid dehydratase C162A/K59N; enzyme activity, inhibitor, absorbance; pH 8, with preincubation): 5.68
O=C(Nc1ccc(Cl)c(Cl)c1)N1CCC(n2c(=O)[nH]c3c(Br)cccc32)CC1 — pIC50 (SMUG1; enzyme activity, inhibitor): < 4.00
CCC(C)n1ncn(-c2ccc(N3CCN(c4ccc(OCC5COC(Cn6cncn6)(c6ccc(Cl)cc6Cl)O5)cc4)CC3)cc2)c1=O (stereo not shown) — pIC50 (AVPR2; calcium signal, antagonist): 4.51
CC(C)(C)n1nc(-c2ccc3nc(OC4CC4)ccc3c2)c(C(N)=O)c1N — pIC50 (BRAF; cell-free assay): < 5.00
Cc1ccc(COc2ccc3c(c2)NC(=C(C#N)C(=O)c2ccc(Cl)cc2Cl)NC3=O)cc1 — pIC50 (Cytoplasmic dynein 2 heavy chain 1 (DYNC2H1, Homo sapiens, UniProt Q8NCM8); ATPase activity, inhibitor): 4.96
O=c1oc2c(O)c(O)cc3c(=O)oc4c(O)c(O)cc1c4c23 — pIC50 (DNA polymerase iota (Homo sapiens, UniProt Q9UNA4); enzyme activity, inhibitor): 7.09
CC(C)C[C@H](NC(=O)[C@H](Cc1ccccc1)NC(=O)[C@@H](N)Cc1ccc(O)cc1)C(=O)N[C@@H](Cc1ccccc1)C(=O)N[C@@H](CCCNC(=N)N)C(=O)N1CCC[C@H]1C(=O)N[C@@H](CCCNC(=N)N)C(=O)N[C@@H](CC(N)=O)C(N)=O — pIC50 (Neuromedin-U receptor 2 (Mus musculus, UniProt Q8BZ39); ligand displacement, radioligand; cell membranes): 10.05
O=C(Nc1ccn(Cc2ccc(O)cc2C(F)(F)F)n1)c1c(F)cccc1F — pIC50 (Transient receptor potential cation channel subfamily V member 4 (TRPV4, Homo sapiens, UniProt Q9HBA0); ion current, inhibitor): < 5.00
Nc1cccc(-c2cc3c(Oc4cccc(O)c4)ncnc3[nH]2)c1 — pIC50 (BRAF; cell-free assay, inhibitor): 6.08
CCCc1cc2cc(-n3nc(C)c4c3CC(C)(C)CC4=O)cc(N[C@H]3CC[C@H](O)CC3)c2c(=O)[nH]1 — pIC50 (Endoplasmin (HSP90B1, Canis lupus familiaris, UniProt P41148); ligand displacement, FP): < 4.30
O=Cc1cc(Br)cc(Br)c1O — pIC50 (Delta-aminolevulinic acid dehydratase C162A/K59N; enzyme activity, inhibitor, absorbance; pH 8, with preincubation): 4.66
O=C(Nc1ccc(Cl)cc1)N1CCC(n2c(=O)[nH]c3c(Br)cccc32)CC1 — pIC50 (SMUG1; enzyme activity, inhibitor): < 4.00
CC(C)(O)C1Cc2c(cc3occ(-c4ccc(O)cc4)c(=O)c3c2O)O1 (stereo not shown) — pIC50 (BACE1; enzyme activity, inhibitor): < 4.05
O=C(Nc1ccc(-c2nc(-c3ccc(Br)cc3)no2)cc1)C1CC(=O)N(Cc2cccnc2)C1 (stereo not shown) — pIC50 (RXFP3; cAMP, antagonist, TR-FRET): 5.51
CC(C)c1cc(NC(=O)Nc2ccc(F)c(F)c2)n(-c2ccccc2)n1 — pIC50 (Kir3.1/Kir3.2 (Homo sapiens, UniProt P48051+P48549); ion flux, inhibitor): 5.60
COc1ccc(S(=O)(=O)ON=C2C=C(C)C(=O)C(C)=C2)cc1 — pIC50 (Histone acetyltransferase KAT5 (KAT5, Homo sapiens, UniProt Q92993); enzyme activity, inhibitor, radiometric): < 4.00
O=C(Nc1ccc(-c2nc(-c3ccccc3)no2)cc1)C1CC(=O)N(Cc2cccnc2)C1 (stereo not shown) — pIC50 (RXFP3; cAMP, antagonist, TR-FRET): 5.11
C=CC(=O)Nc1cc(Nc2nccc(Nc3cc(Cl)c(F)cc3C(C)(C)O)n2)c(OC)cc1N1CC[C@@H](N(C)C)C1 — pIC50 (ROS1; enzyme activity, inhibitor; with preincubation): 6.03
C=C(Cl)C(=O)Nc1cc(Nc2nc(Nc3cnn(C)c3)c3sccc3n2)c(OC)cc1N1CCN(C)CC1 — pIC50 (Epidermal growth factor receptor (EGFR, Homo sapiens, UniProt P00533, C797S/L858R/T790M); enzyme activity, inhibitor, ELISA): < 6.00
CCC(C)(O)C(=O)N1CCC(NC(=O)Nc2ccc(OC(F)(F)F)c(F)c2)CC1 (stereo not shown) — pIC50 (Bifunctional epoxide hydrolase 2 (Ephx2, Mus musculus, UniProt P34914); enzyme activity, inhibitor): 7.89
Cc1cccc(C(=O)n2nc(Cl)c(=O)c3ccccc32)c1 — pIC50 (ELANE; enzyme activity, inhibitor, fluorescence): 6.01
CC[C@@H](C(=O)Nc1ccc(C(N)=O)c(F)c1)n1cc(OC)c(-c2cc(Cl)ccc2-n2cc(C(F)(F)F)nn2)cc1=O — pIC50 (Tissue-type plasminogen activator (PLAT, Homo sapiens, UniProt P00750); enzyme activity, inhibitor): < 5.00
NS(=O)(=O)c1cc2c(cc1C(F)(F)F)NC(Cc1ccccc1)NS2(=O)=O (stereo not shown) — pIC50 (Delta-aminolevulinic acid dehydratase C162A/K59N; enzyme activity, inhibitor, absorbance; pH 8, with preincubation): 3.89
CCN1CCN(c2c(Cl)cccc2NC(=O)c2ccc(Br)o2)CC1 — pIC50 (Mitogen-activated protein kinase 8 (MAPK8, Homo sapiens, UniProt P45983); enzyme activity, inhibitor, TR-FRET): 6.31
CC(=O)N[C@H]1CSSC[C@@H](C(=O)N[C@H](Cc2c[nH]c3ccccc23)C(N)=O)NC(=O)[C@@H](Cc2ccccc2)NC(=O)[C@H](CCCNC(=N)N)NC1=O — pIC50 (Melanocortin receptor 3 (MC3R, Homo sapiens, UniProt P41968); ligand displacement, radioligand): < 5.30
CC(C)C[C@H](NC(=O)[C@@H]1COCCCCCCCC(=O)N2CCC[C@H]2C(=O)N1)C(=O)[C@@]1(C)CO1 — pIC50 (Proteasome Macropain subunit MB1 (PSMB5, Homo sapiens, UniProt P28074); enzyme activity, inhibitor, fluorescence): < 5.00
CCCS(=O)(=O)Nc1ccc(F)c(C(=O)c2c[nH]c3ncc(-c4ccc(CNC(=O)COCC(=O)NCc5ccc(-c6cnc7[nH]cc(C(=O)c8c(F)ccc(NS(=O)(=O)CCC)c8F)c7c6)cc5)cc4)cc23)c1F — pIC50 (Serine/threonine-protein kinase B-raf (BRAF, Homo sapiens, UniProt P15056, V600E); enzyme activity, inhibitor, ELISA): ~7.25
C[C@@H]1COCCN1c1nc(-c2cnc(N)nc2C(F)F)nc(N2CCOCC2)n1 — pIC50 (Serine/threonine-protein kinase mTOR (MTOR, Homo sapiens, UniProt P42345); ligand displacement, TR-FRET): 7.49
COc1cc(NC(=O)N2CCC(n3c(=O)[nH]c4c(Br)cccc43)CC2)ccc1Cl — pIC50 (SMUG1; enzyme activity, inhibitor): < 4.00
NCCCC[C@H](NC(=O)[C@@H]1CCCN1C(=O)[C@@H]1CSSC[C@H](N)C(=O)N[C@@H](Cc2ccc(O)cc2)C(=O)N[C@@H](Cc2ccccc2)C(=O)N[C@@H](CCC(N)=O)C(=O)N[C@@H](CC(N)=O)C(=O)N1)C(=O)NCC(N)=O — pIC50 (AVPR2; ligand displacement, radioligand; cell membranes): 7.85
O=C1N[C@H](C(=O)O)CS1 — pIC50 (Hydroxycarboxylic acid receptor 2 (HCAR2, Homo sapiens, UniProt Q8TDS4); ligand displacement, radioligand; cell membranes): ~3.05
C=CC(=O)Nc1cc(Nc2nccc(-c3cn(C4CC4)c4ccccc34)n2)c(OC)cc1N(C)CCN(C)C — pIC50 (Epidermal growth factor receptor (EGFR, Homo sapiens, UniProt P00533, D761Y); enzyme activity, inhibitor, TR-FRET): 9.08
Cc1ccc(NC(=O)c2ccc(C)c(C(F)(F)F)c2)cc1C#Cc1nn(C2CCC(O)CC2)c2ncnc(N)c12 (stereo not shown) — pIC50 (Ephrin type-B receptor 2 (EPHB2, Homo sapiens, UniProt P29323); enzyme activity, inhibitor, radiometric): 7.48
O=C(O)Cc1ccccc1Nc1c(Cl)cccc1Cl — pIC50 (Delta-aminolevulinic acid dehydratase C162A/K59N; enzyme activity, inhibitor, absorbance; pH 8, with preincubation): 5.05
COc1ccc(-c2coc3cc(O)c(CC=C(C)C)c(O)c3c2=O)c(O)c1 — pIC50 (BACE1; enzyme activity, inhibitor): 4.38
CN1CCN(c2ccc(Nc3ncc4cc(C#N)c(=O)n(C5CCCC5)c4n3)cc2)CC1 — pIC50 (ROS1; enzyme activity, inhibitor): 5.65
COc1ccc2c(Oc3ccc4c(C(=O)Nc5ccccc5N)cccc4c3)ccnc2c1 — pIC50 (BRAF; enzyme activity, inhibitor): < 6.30
Oc1c2ccccc2c2c3c(cccc13)N=N2 — pIC50 (Non-receptor tyrosine-protein kinase TYK2 (TYK2, Homo sapiens, UniProt P29597); enzyme activity, inhibitor): 6.36
Nc1ncc2c(n1)-c1c([nH]c3ccc(-c4ccc(F)cc4)cc13)CCC2 — pIC50 (Non-receptor tyrosine-protein kinase TYK2, JH2 (TYK2, Homo sapiens, UniProt P29597); target engagement in cells, BRET): < 5.00
[N-]=[N+]=N[C@H](CC(=O)NO)Cc1ccc(O)cc1 — pIC50 (Endoplasmic reticulum aminopeptidase 2 (ERAP2, Homo sapiens, UniProt Q6P179); enzyme activity, inhibitor, fluorescence): 4.23
O=C(N/N=C/CN1CCCCC1)Nc1cc2c(Nc3ccc(F)c(Cl)c3)ncnc2cc1O[C@H]1CCOC1 — pIC50 (Epidermal growth factor receptor (EGFR, Homo sapiens, UniProt P00533, L858R/T790M); enzyme activity, inhibitor): 8.07
